According to ChEMBL document CHEMBL1133253, “Improved antibacterial activities of coumarin antibiotics bearing 5',5'-dialkylnoviose: biological activity of RU79115” (Bioorg Med Chem Lett, 2000):
Values after ≈ are worked out from the molar mass of the structure shown.

What was measured:
Format in all cases: functional
Mus musculus [1] = assay: Minimum inhibitory concentration of the subcutaneously administered compound evaluated against Staphylococcus aureus GO3 strain in mice (SC)
Mus musculus [2] = assay: Protective dose of orally administered compound against intraperitoneally-induced septicaemia model (Enterococci faecalis D2HT6 strain) in murine; settings: po, read-out: PD50
In short: (§1)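 PD50 was measured in a murine septicaemia model, with infection induced intraperitoneally with the named Gram-positive strain. Test compound was given orally and the PD50 was calculated by the probit method.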

Mus musculus [3] = assay: Protective dose of subcutaneously administered compound against intraperitoneally-induced septicaemia model (Staphylococcus aureus HT-17) in murine; settings: sc, read-out: PD50
In short: (§2)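 Murine septicaemia was induced by intraperitoneal infection, and the compound was given subcutaneously. PD50 was derived by probit analysis.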

Mus musculus [4] = assay: Minimum inhibitory concentration of the subcutaneously administered compound evaluated against Staphylococcus aureus HT-17 strain in mice (SC)
Mus musculus [5] = assay: Protective dose of subcutaneously administered compound against intraperitoneally-induced septicaemia model (Staphylococcus aureus GO3) in murine; settings: sc, read-out: PD50; in short: as §2
Mus musculus [6] = assay: Protective dose of orally administered compound against intraperitoneally-induced septicaemia model ( vancomycin resistant Enterococci faecium D3HM4 strain) in murine; settings: po, read-out: PD50; in short: as §1
Mus musculus [7] = assay: Protective dose of orally administered compound against intraperitoneally-induced septicaemia model ( vancomycin resistant Enterococci faecium D3HT12 strain) in murine; settings: po, read-out: PD50; in short: as §1
Mus musculus [8] = assay: Protective dose of orally administered compound against intraperitoneally-induced septicaemia model ( vancomycin resistant Enterococci faecium D3HM3 strain) in murine; settings: po, read-out: PD50; in short: as §1
Mus musculus [9] = assay: Protective dose of orally administered compound against intraperitoneally-induced septicaemia model (Enterococci faecium D3HT7 strain) in murine; settings: po, read-out: PD50
Mus musculus [10] = assay: Minimum inhibitory concentration of the subcutaneously administered compound evaluated against […] PW3 strain in mice (SC)
Mus musculus [11] = assay: Protective dose of subcutaneously administered compound against intraperitoneally-induced septicaemia model ([…] PW3 strain) in murine; settings: sc, read-out: PD50; in short: as §2

CC(=O)NC[C@H]1CN(c2ccc(N3CCOCC3)c(F)c2)C(=O)O1 [LINEZOLID]
MIC (Mus musculus [1]): 2.5 µg/mL (≈ 7.41 µM) | ED50 (Mus musculus [2]): 4.2 mg/kg | ED50 (Mus musculus [3]): 5.8 mg/kg | MIC (Mus musculus [4]): 1.2 µg/mL (≈ 3.56 µM) | ED50 (Mus musculus [5]): 8.7 mg/kg | ED50 (Mus musculus [6]): 8.6 mg/kg | ED50 (Mus musculus [7]): 1.8 mg/kg | ED50 (Mus musculus [8]): 2.1 mg/kg | ED50 (Mus musculus [9]): 2.4 mg/kg | MIC (Mus musculus [10]): 1.2 µg/mL (≈ 3.56 µM) | ED50 (Mus musculus [11]): 3 mg/kg
